Measurements published in ChEMBL document CHEMBL2434850, “Synthesis and antibacterial activity of novel modified 5-O-mycaminose 14-membered ketolides” (2013).
In brackets after ≈: the same amount, converted by molar mass.

Legend:
Format in all cases: functional
Staphylococcus aureus [1] = assay: Antibacterial activity against methicillin-sensitive Staphylococcus aureus 15 by broth microdilution method
In short: (§1)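 Value is the minimum inhibitory concentration (MIC), determined by broth microdilution following CLSI recommendations. Strains ATCC 29213, 15 and 09-06 are methicillin-sensitive S. aureus; ATCC 12228 and 09-9 are methicillin-sensitive S. epidermidis.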

[2] = test system: Staphylococcus epidermidis; assay: Antibacterial activity against methicillin-resistant Staphylococcus epidermidis 09-3 by broth microdilution method
[3] = test system: Staphylococcus epidermidis; assay: Antibacterial activity against methicillin-sensitive Staphylococcus epidermidis ATCC 12228 by broth microdilution method; in short: as §1
Staphylococcus aureus [4] = assay: Antibacterial activity against methicillin-sensitive Staphylococcus aureus ATCC 29213 by broth microdilution method; in short: as §1
Staphylococcus aureus [5] = assay: Antibacterial activity against methicillin-sensitive Staphylococcus aureus 09-6 by broth microdilution method; in short: as §1
[6] = test system: Staphylococcus epidermidis; assay: Antibacterial activity against methicillin-sensitive Staphylococcus epidermidis 09-9 by broth microdilution method; in short: as §1
Staphylococcus aureus [7] = assay: Antibacterial activity against methicillin-resistant Staphylococcus aureus 09-13 by broth microdilution method
In short: (§2)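 MIC determined by broth microdilution following CLSI recommendations; strain is a methicillin-resistant S. aureus (MRSA).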

Staphylococcus aureus [8] = assay: Antibacterial activity against methicillin-resistant Staphylococcus aureus ATCC 33591 by broth microdilution method; in short: as §2

Structure (SMILES): CC[C@H]1OC(=O)[C@H](C)C(=O)[C@H](C)[C@@H](O[C@@H]2O[C@H](C)[C@@H](OC(=O)NCCc3ccccc3)[C@H](N(C)C)[C@H]2O)[C@@](C)(OC)C[C@@H](C)/C(=N\O)[C@H](C)[C@H]2OC(=O)O[C@@]21C
- MIC (Staphylococcus aureus [1]): 1 µg/mL (≈ 1.26 µM)
- MIC [2]: > 32 µg/mL
- MIC [3]: 0.5 µg/mL (≈ 0.631 µM)
- MIC (Staphylococcus aureus [4]): 1 µg/mL (≈ 1.26 µM)
- MIC (Staphylococcus aureus [5]): 1 µg/mL (≈ 1.26 µM)
- MIC [6]: 2 µg/mL (≈ 2.53 µM)
- MIC (Staphylococcus aureus [7]): > 32 µg/mL
- MIC (Staphylococcus aureus [8]): > 32 µg/mL

Structure (SMILES): CC[C@H]1OC(=O)[C@H](C)C(=O)[C@H](C)[C@@H](O[C@@H]2O[C@H](C)[C@@H](OC(=O)NCCc3ccccc3)[C@H](N(C)C)[C@H]2O)[C@@](C)(OC)C[C@@H](C)/C(=N\OC(=O)NCCc2ccccc2)[C@H](C)[C@H]2OC(=O)O[C@@]21C
- MIC (Staphylococcus aureus [1]): > 32 µg/mL
- MIC [2]: > 32 µg/mL
- MIC [3]: > 32 µg/mL
- MIC (Staphylococcus aureus [4]): > 32 µg/mL
- MIC (Staphylococcus aureus [5]): > 32 µg/mL
- MIC [6]: > 32 µg/mL
- MIC (Staphylococcus aureus [7]): > 32 µg/mL
- MIC (Staphylococcus aureus [8]): > 32 µg/mL

Structure (SMILES): CC[C@H]1OC(=O)[C@H](C)C(=O)[C@H](C)[C@@H](O[C@@H]2O[C@H](C)[C@@H](OC(=O)Nc3ccc(C(F)(F)F)cc3)[C@H](N(C)C)[C@H]2O)[C@@](C)(OC)C[C@@H](C)/C(=N\O)[C@H](C)[C@H]2OC(=O)O[C@@]21C
- MIC (Staphylococcus aureus [1]): > 32 µg/mL
- MIC [2]: > 32 µg/mL
- MIC [3]: 32 µg/mL (≈ 38.5 µM)
- MIC (Staphylococcus aureus [4]): > 32 µg/mL
- MIC (Staphylococcus aureus [5]): > 32 µg/mL
- MIC [6]: > 32 µg/mL
- MIC (Staphylococcus aureus [7]): > 32 µg/mL
- MIC (Staphylococcus aureus [8]): > 32 µg/mL

Structure (SMILES): CC[C@H]1OC(=O)[C@H](C)C(=O)[C@H](C)[C@@H](O[C@@H]2O[C@H](C)[C@@H](OC(=O)NC3CCCCC3)[C@H](N(C)C)[C@H]2O)[C@@](C)(OC)C[C@@H](C)/C(=N\OC(=O)NC2CCCCC2)[C@H](C)[C@H]2OC(=O)O[C@@]21C
- MIC (Staphylococcus aureus [1]): > 32 µg/mL
- MIC [2]: > 32 µg/mL
- MIC [3]: 32 µg/mL (≈ 35.8 µM)
- MIC (Staphylococcus aureus [4]): 32 µg/mL (≈ 35.8 µM)
- MIC (Staphylococcus aureus [5]): > 32 µg/mL
- MIC [6]: > 32 µg/mL
- MIC (Staphylococcus aureus [7]): > 32 µg/mL
- MIC (Staphylococcus aureus [8]): > 32 µg/mL

Structure (SMILES): CCCCCNC(=O)O/N=C1\[C@H](C)C[C@](C)(OC)[C@H](O[C@@H]2O[C@H](C)[C@@H](OC(=O)NCCCCC)[C@H](N(C)C)[C@H]2O)[C@@H](C)C(=O)[C@@H](C)C(=O)O[C@H](CC)[C@@]2(C)OC(=O)O[C@@H]2[C@H]1C
- MIC (Staphylococcus aureus [1]): > 64 µg/mL
- MIC [2]: > 64 µg/mL
- MIC [3]: > 64 µg/mL
- MIC (Staphylococcus aureus [4]): > 64 µg/mL
- MIC (Staphylococcus aureus [5]): > 64 µg/mL
- MIC [6]: > 64 µg/mL
- MIC (Staphylococcus aureus [7]): > 64 µg/mL
- MIC (Staphylococcus aureus [8]): > 64 µg/mL

Structure (SMILES): CC[C@H]1OC(=O)[C@H](C)C(=O)[C@H](C)[C@@H](O[C@@H]2O[C@H](C)[C@@H](OC(=O)NCCCl)[C@H](N(C)C)[C@H]2O)[C@@](C)(OC)C[C@@H](C)/C(=N\OC(=O)NCCCl)[C@H](C)[C@H]2OC(=O)O[C@@]21C
- MIC (Staphylococcus aureus [1]): > 32 µg/mL
- MIC [2]: > 32 µg/mL
- MIC [3]: > 32 µg/mL
- MIC (Staphylococcus aureus [4]): > 32 µg/mL
- MIC (Staphylococcus aureus [5]): > 32 µg/mL
- MIC [6]: > 32 µg/mL
- MIC (Staphylococcus aureus [7]): > 32 µg/mL
- MIC (Staphylococcus aureus [8]): > 32 µg/mL

Structure (SMILES): CC[C@H]1OC(=O)[C@H](C)C(=O)[C@H](C)[C@@H](O[C@@H]2O[C@H](C)[C@@H](O)[C@H](N(C)C)[C@H]2O)[C@@](C)(OC)C[C@@H](C)/C(=N\O)[C@H](C)[C@H]2OC(=O)O[C@@]21C
- MIC (Staphylococcus aureus [1]): > 64 µg/mL
- MIC [2]: > 64 µg/mL
- MIC [3]: 2 µg/mL (≈ 3.1 µM)
- MIC (Staphylococcus aureus [4]): 2 µg/mL (≈ 3.1 µM)
- MIC (Staphylococcus aureus [5]): 2 µg/mL (≈ 3.1 µM)
- MIC [6]: 2 µg/mL (≈ 3.1 µM)
- MIC (Staphylococcus aureus [7]): > 64 µg/mL
- MIC (Staphylococcus aureus [8]): > 64 µg/mL

Structure (SMILES): CC[C@H]1OC(=O)[C@H](C)[C@@H](O[C@H]2C[C@@](C)(OC)[C@@H](O)[C@H](C)O2)[C@H](C)[C@@H](O[C@@H]2O[C@H](C)C[C@H](N(C)C)[C@H]2O)[C@](C)(OC)C[C@@H](C)C(=O)[C@H](C)[C@@H](O)[C@]1(C)O [CLARITHROMYCIN]
- MIC (Staphylococcus aureus [1]): 0.5 µg/mL (≈ 0.668 µM)
- MIC [2]: > 64 µg/mL
- MIC [3]: 0.06 µg/mL (≈ 0.0802 µM)
- MIC (Staphylococcus aureus [4]): 0.06 µg/mL (≈ 0.0802 µM)
- MIC (Staphylococcus aureus [5]): 0.06 µg/mL (≈ 0.0802 µM)
- MIC [6]: 4 µg/mL (≈ 5.35 µM)
- MIC (Staphylococcus aureus [7]): > 64 µg/mL
- MIC (Staphylococcus aureus [8]): > 64 µg/mL

Structure (SMILES): CC[C@H]1OC(=O)[C@H](C)C(=O)[C@H](C)[C@@H](O[C@@H]2O[C@H](C)C[C@H](N(C)C)[C@H]2O)[C@](C)(OC)C[C@@H](C)C(=O)[C@H](C)[C@H]2N(CCCCn3cnc(-c4cccnc4)c3)C(=O)O[C@]12C [TELITHROMYCIN]
- MIC (Staphylococcus aureus [1]): 2 µg/mL (≈ 2.46 µM)
- MIC [2]: 32 µg/mL (≈ 39.4 µM)
- MIC [3]: 0.06 µg/mL (≈ 0.0739 µM)
- MIC (Staphylococcus aureus [4]): 0.5 µg/mL (≈ 0.616 µM)
- MIC (Staphylococcus aureus [5]): 0.5 µg/mL (≈ 0.616 µM)
- MIC [6]: 0.06 µg/mL (≈ 0.0739 µM)
- MIC (Staphylococcus aureus [7]): > 32 µg/mL
- MIC (Staphylococcus aureus [8]): > 32 µg/mL
